Measurements reported in publication PMC12634867 (Neoplasia (New York, N.Y.), 2025).
Read-outs that look alike come from different tables or passages of the source.

Legend:
CBA/CaJ model = CBA/CaJ model and retrospective human study; cited from earlier work
[1] = plasma pharmacokinetics of single oral AZD5438 dosing in mice; assay type: in vivo; conditions: CBA, mouse, 37.5 mg/kg
[2] = clinical phase I tolerability, cancer patients; assay type: in vivo, human
CBA/CaJ mice [3] = test: multi-cycle cisplatin ototoxicity mouse model, ABR; assay type: in vivo
CBA/CaJ mice [4] = test: multi-cycle cisplatin ototoxicity mouse model, DPOAE; assay type: in vivo; conditions: any combination group
CBA/CaJ mice [5] = test: multi-cycle cisplatin ototoxicity mouse model, hair cell counts; assay type: in vivo
CBA/CaJ mice [6] = test: multi-cycle cisplatin ototoxicity mouse model, survival and general condition; assay type: in vivo
NCCIT cells = test: NCCIT cell confluence; assay type: cell-based, human; conditions: for IC50: read-out: IC50, NCCIT cells
JKT1 cells = test: MTT cell viability, JKT1; assay type: cell-based; conditions: ∼0.02-100 μM AZD5438 together with cisplatin, 24 h MTT
SEM-1 cells = test: MTT cell viability, SEM-1; assay type: cell-based; conditions: ∼0.02-100 μM AZD5438 together with cisplatin, 24 h MTT
[7] = system: NCCIT tumor-bearing SCID mice; test: NCCIT xenograft mouse model; assay type: in vivo
Summary of the method: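 Male SCID mice aged 12 wk were implanted s.c. with 1 × 10⁷ NCCIT cells in 1:1 Matrigel. At mean tumor size ~100 mm³, they were randomized into four groups (n = 10). […] Oral test compound or vehicle (10% DMSO/5% Tween-80/40% PEG-300/45% saline) was given b.i.d. on days 1–3. Cycles lasted 7 days, three in all. Caliper volumes normalized to baseline; two-way ANOVA with Tukey.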

cochlear explants = conditions: read-out: EC50 in cochlear explants; protection against cisplatin; cited from earlier work
cyclin E/CDK2 = conditions: read-out: in vitro IC50 against cyclin E/CDK2; cited from earlier work
cyclin B1/CDK1 = conditions: read-out: in vitro IC50 against cyclin B1/CDK1; cited from earlier work
cyclin D1/CDK4 = conditions: read-out: in vitro IC50 against cyclin D1/CDK4; cited from earlier work
[8] = cited from earlier work
[9] = single dose, healthy male volunteers; cited from earlier work
[10] = cited from earlier work; remark: listed apart in the source
[11] = system: IMR-32, SH-SY5Y, SKN-AS, SHP-77, H115, A549, Kelly, JKT1, NCCIT; conditions: neuroblastoma, lung and testicular origins; cited from earlier work
FVB mice = conditions: cited from earlier work
[12] = system: noise-induced hearing loss (NIHL) model; conditions: cited from earlier work
mice = conditions: cited from earlier work
phosphorylated Rb = conditions: cited from earlier work
cyclin A/CDK2 = conditions: read-out: in vitro IC50 against cyclin A/CDK2; cited from earlier work

## CC(C)c1c(C(=O)Nc2ccccc2)c(-c2ccccc2)c(-c2ccc(F)cc2)n1CC[C@@H](O)C[C@@H](O)CC(=O)O [atorvastatin]
CBA/CaJ model
  auditory protection: 5–8 dB

## Cc1ncc(-c2ccnc(Nc3ccc(S(C)(=O)=O)cc3)n2)n1C(C)C [AZD5438]
[1]
  Cmax: 1470 ± 916 ng/mL
  concentration at 2 h: 621 ± 305 ng/mL
  concentration at 3 h: 510 ± 135 ng/mL
[2]; cancer patients, four times daily (QID), conjectured from NTDs
  estimated MTD: 20 to 90 mg
[2]; extrapolated from tolerated Cmax
  human equivalent (tolerated) mouse dose: ≤ 9.4 mg/kg
[2]; human, plasma, oral
  Cmax: < 300 ng/mL
CBA/CaJ mice [3]; any combination group
  ABR wave 1 amplitudes, protection vs cisplatin only: no significant protection
CBA/CaJ mice [3]; combination groups, all levels at 8 and 16 kHz
  ABR wave 1 latency, improvement vs cisplatin only: did not reveal significant improvements
CBA/CaJ mice [4]
  DPOAE amplitudes input and output analysis, protection vs cisplatin only: no significant protection
  DPOAE thresholds and amplitudes, protection vs cisplatin only: no significant protection
CBA/CaJ mice [5]; AZD5438 co-treated groups, 32 kHz region
  reduction of cisplatin-induced outer hair cell loss: did not significantly reduce cisplatin-induced outer hair cell loss
CBA/CaJ mice [5]; all groups
  inner hair cell loss: none of the groups caused any inner hair cell loss
CBA/CaJ mice [6]; co-treated animals (Fig. 2, Fig. 3)
  adverse effects based on body weight or behavior: no significant adverse effects
CBA/CaJ mice [6]; multi-cycle cisplatin + AZD5438 b.i.d.
  mortality during the entire experiments: Only a few mice mostly in the cisplatin + 37.5 mg/kg AZD5438 group died
NCCIT cells; Homo sapiens, NCCIT, 40 h
  IC50: 1380 nM
NCCIT cells; cisplatin 5 μM + AZD5438 3 μM, 40 h
  cell death of combination vs either drug alone: significantly higher cell death
JKT1 cells
  interference with cisplatin tumor cell loss, JKT1: no substantial interferences
SEM-1 cells
  interference with cisplatin tumor cell loss, SEM-1: no substantial interferences
[7]; 9.4 mg/kg b.i.d. oral + cisplatin 3 mg/kg
  tumor volume, cisplatin + AZD5438 vs cisplatin only: no significant differences
[7]; AZD5438 only, 9.4 mg/kg b.i.d. oral, vs vehicle
  tumor volume: increased at similar rates
[7]; cisplatin + AZD5438 vs cisplatin only
  body weight: trend of body weight loss more than the cisplatin only group, although insignificantly
[7]; combination group and AZD5438 only group, 9.4 mg/kg b.i.d.
  survival: several deaths occurred
Cochlear explants
  EC50: 5 nM
Cyclin E/CDK2
  IC50: 6 nM
Cyclin B1/CDK1
  IC50: 16 nM
Cyclin D1/CDK4
  IC50: 450 nM
[8]; oral, animal and human studies
  dose-dependent linear Cmax values: 5 to 1,000 ng/mL
[8]; plasma, single oral dose
  Tmax: 30 to 180 min
[9]
  maximum tolerated dose (MTD): 80 mg
[10]; cancer patient cohort, QID one day weekly
  well tolerated dose: ≤ 90 mg
[10]; cancer patients, four times (QID) for one day per week
  non-tolerated dose (NTD): > 90 mg
[10]; cancer patients, four times daily for at least 14 and 28 consecutive days
  non-tolerated dose (NTD): 40 mg
[10]; continuous dosing, 40 mg QID, cancer patients
  adverse events: gastrointestinal in origin, including profound anorexia and fatigue in some patients, accompanied by nausea and vomiting
[11]
  interference with cisplatin's tumor killing in nine cancer cell lines: does not interfere
FVB mice; oral 75 mg/kg once daily for three days
  protection against CIHL: significantly protected against CIHL at 32 kHz
FVB mice; transtympanic 50 µM, one hour before and 24 h after cisplatin
  cisplatin-induced hearing loss (ABR thresholds at 32 kHz): significantly attenuated cisplatin-induced hearing loss
[12]; AZD5438 and dabrafenib, preservation at 8, 16 and 32 kHz
  protection in NIHL model, co-treatment with dabrafenib: enhanced protection
[12]; oral 75 mg/kg
  auditory thresholds in NIHL model: improved auditory thresholds at 8 and 16 kHz
mice
  cisplatin-induced nephrotoxicity: protected against cisplatin-induced nephrotoxicity
Phosphorylated Rb
  time after administration within which phosphorylated Rb was modulated: 1 to 3 h
Cyclin A/CDK2
  IC50: 45 nM

## N.N.[Cl][Pt][Cl] [cisplatin, cis-diamminedichloroplatinum (II)]
NCCIT cells; single agent, confluency over 40 h
  IC50: 9000 nM
[7]; cisplatin only, 3 mg/kg, two days per week
  tumor volume: completely obliterated the tumor volumes
FVB mice; single IP cisplatin 30 mg/kg, 8, 16 and 32 kHz
  auditory threshold elevations: 5–20 dB
